Structures are written as SMILES. Where a SMILES comes first, the peptide text is derived from it. [ ]: non-standard residue; d: D form. Aib = CC(C)(N)C(=O)O

Chain of Furin (P09958 whole entry): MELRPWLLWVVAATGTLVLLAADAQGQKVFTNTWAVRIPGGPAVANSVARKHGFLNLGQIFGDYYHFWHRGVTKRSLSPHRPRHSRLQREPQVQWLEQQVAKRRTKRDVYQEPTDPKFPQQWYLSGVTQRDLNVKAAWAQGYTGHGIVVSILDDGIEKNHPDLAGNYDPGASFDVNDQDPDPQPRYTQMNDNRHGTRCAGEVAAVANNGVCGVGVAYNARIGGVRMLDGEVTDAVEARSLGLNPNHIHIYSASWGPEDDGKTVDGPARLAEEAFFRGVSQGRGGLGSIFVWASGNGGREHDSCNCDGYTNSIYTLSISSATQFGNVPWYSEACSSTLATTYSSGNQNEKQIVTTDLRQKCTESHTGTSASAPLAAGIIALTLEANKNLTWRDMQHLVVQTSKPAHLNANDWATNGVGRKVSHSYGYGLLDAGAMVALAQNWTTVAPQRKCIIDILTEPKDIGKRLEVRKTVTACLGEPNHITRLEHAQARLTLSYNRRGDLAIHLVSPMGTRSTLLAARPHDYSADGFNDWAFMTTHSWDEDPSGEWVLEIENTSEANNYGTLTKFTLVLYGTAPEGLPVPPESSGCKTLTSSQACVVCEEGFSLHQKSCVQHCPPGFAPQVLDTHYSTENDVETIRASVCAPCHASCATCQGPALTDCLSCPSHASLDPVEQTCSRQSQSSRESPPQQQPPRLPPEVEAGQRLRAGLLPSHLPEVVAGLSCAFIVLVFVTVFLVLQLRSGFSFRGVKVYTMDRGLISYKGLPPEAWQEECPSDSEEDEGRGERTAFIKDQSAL

This experiment addresses Furin (Homo sapiens, UniProt P09958). The experiment can be described thus: Inhibition of recombinant soluble human furin using pyroGlu-Arg-Thr-Lys-Arg-methyl-coumaryl-7-amide as substrate measured after 1 hr. An outline of the steps:
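Soluble human recombinant furin was tested in a competitive kinetic assay. Ki is reported as the mean ± SD of at least two independent experiments.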
One may read the Ki as a dissociation constant, usually derived from enzyme kinetics or from competition with a known ligand. Regarding `CC(=O)N[C@@H](CC(N)=O)C(=O)N[C@@H](C)C(=O)N[C@@H](CCCNC(=N)N)C(=O)N[C@@H](CCCNC(=N)N)C(=O)N[C@@H](CCCNC(=N)N)C(=O)N[C@@H](CCCCN)C(=O)N[C@@H](CCCCN)C(=O)N[C@@H](CCCNC(=N)N)C(=O)N[C@H](C(N)=O)[C@@H](C)O`, the Ki was 12 nM.

Take `CC(=O)N[C@@H](CCCCN)C(=O)N[C@@H](C)C(=O)N[C@@H](CCCNC(=N)N)C(=O)N[C@@H](CCCNC(=N)N)C(=O)N[C@@H](CCCNC(=N)N)C(=O)N[C@@H](CCCCN)C(=O)N[C@@H](CCCCN)C(=O)N[C@@H](CCCNC(=N)N)C(=O)N[C@H](C(N)=O)[C@@H](C)O`: the Ki stood at 13 nM.

For `CC(=O)N[C@@H](CCCNC(=N)N)C(=O)N[C@@H](C)C(=O)N[C@@H](CCCNC(=N)N)C(=O)N[C@@H](Cc1ccc(O)cc1)C(=O)N[C@@H](CCCNC(=N)N)C(=O)N[C@@H](CCCCN)C(=O)N[C@@H](CCCCN)C(=O)N[C@@H](CCCNC(=N)N)C(=O)N[C@H](C(N)=O)[C@@H](C)O`, the inhibition constant (Ki) came to 35 nM.

For the molecule `CC[C@H](NC(=O)[C@H](CCCNC(=N)N)NC(=O)[C@H](C)NC(=O)[C@@H]1CCCN1C(C)=O)C(=O)N[C@@H](CCCNC(=N)N)C(=O)N[C@@H](CCCCN)C(=O)N[C@@H](CCCCN)C(=O)N[C@@H](CCCNC(=N)N)C(=O)N[C@H](C(N)=O)[C@@H](C)O`, the inhibition constant (Ki) is 10 nM.

As to `CC[C@H](C)[C@H](NC(=O)[C@H](CCCNC(=N)N)NC(=O)[C@H](C)NC(=O)[C@H](CO)NC(C)=O)C(=O)N[C@@H](CCCNC(=N)N)C(=O)N[C@@H](CCCCN)C(=O)N[C@@H](CCCCN)C(=O)N[C@@H](CCCNC(=N)N)C(=O)N[C@H](C(N)=O)[C@@H](C)O` (Ac-SARIRKKRT-NH2), the Ki is 8 nM.

As for `CC(=O)N[C@@H](CCCNC(=N)N)C(=O)N[C@@H](C)C(=O)N[C@@H](CO)C(=O)N[C@@H](CCCNC(=N)N)C(=O)N[C@@H](CCCNC(=N)N)C(=O)N[C@@H](CCCCN)C(=O)N[C@@H](CCCCN)C(=O)N[C@@H](CCCNC(=N)N)C(=O)N[C@H](C(N)=O)[C@@H](C)O`, the inhibition constant Ki was determined as 29 nM.

As for `CC(=O)N[C@@H](CCCNC(=N)N)C(=O)N[C@@H](CCC(=O)O)C(=O)N[C@@H](CCCNC(=N)N)C(=O)N[C@@H](CCCNC(=N)N)C(=O)N[C@@H](CCCNC(=N)N)C(=O)N[C@@H](CCCCN)C(=O)N[C@@H](CCCCN)C(=O)N[C@@H](CCCNC(=N)N)C(=O)N[C@H](C(N)=O)[C@@H](C)O`, the Ki turned out to be 24 nM.

Regarding `CC(=O)N[C@@H](CCCNC(=N)N)C(=O)N[C@@H](CC(N)=O)C(=O)N[C@@H](CCCNC(=N)N)C(=O)N[C@@H](CCCNC(=N)N)C(=O)N[C@@H](CCCNC(=N)N)C(=O)N[C@@H](CCCCN)C(=O)N[C@@H](CCCCN)C(=O)N[C@@H](CCCNC(=N)N)C(=O)N[C@H](C(N)=O)[C@@H](C)O`, the Ki was 20 nM.

For the molecule `CC[C@H](NC(=O)[C@H](CCCNC(=N)N)NC(=O)[C@H](C)NC(=O)[C@@H](CO)NC(C)=O)C(=O)N[C@@H](CCCNC(=N)N)C(=O)N[C@@H](CCCCN)C(=O)N[C@@H](CCCCN)C(=O)N[C@@H](CCCNC(=N)N)C(=O)N[C@H](C(N)=O)[C@@H](C)O`, the inhibition constant Ki came to 15 nM.

On to `CC(=O)N[C@@H](CCCNC(=N)N)C(=O)N[C@H](C(=O)N[C@@H](CCCNC(=N)N)C(=O)N[C@@H](CCCNC(=N)N)C(=O)N[C@@H](CCCNC(=N)N)C(=O)N[C@@H](CCCCN)C(=O)N[C@@H](CCCCN)C(=O)N[C@@H](CCCNC(=N)N)C(=O)N[C@H](C(N)=O)[C@@H](C)O)[C@@H](C)O`, for which the Ki was 16 nM.

As to `CC(=O)N[C@@H](CCC(N)=O)C(=O)N[C@@H](C)C(=O)N[C@@H](CCCNC(=N)N)C(=O)N[C@@H](CCCNC(=N)N)C(=O)N[C@@H](CCCNC(=N)N)C(=O)N[C@@H](CCCCN)C(=O)N[C@@H](CCCCN)C(=O)N[C@@H](CCCNC(=N)N)C(=O)N[C@H](C(N)=O)[C@@H](C)O`, the Ki came out at 10 nM.

`CC[C@H](C)[C@H](NC(=O)[C@H](CCCNC(=N)N)NC(=O)[C@H](C)NC(=O)C(C)(C)NC(C)=O)C(=O)N[C@@H](CCCNC(=N)N)C(=O)N[C@@H](CCCCN)C(=O)N[C@@H](CCCCN)C(=O)N[C@@H](CCCNC(=N)N)C(=O)N[C@H](C(N)=O)[C@@H](C)O` (Ac-[Aib]ARIRKKRT-NH2): the Ki was 13 nM.

With `CC(=O)N[C@@H](CCCNC(=N)N)C(=O)N[C@@H](CO)C(=O)N[C@@H](CCCNC(=N)N)C(=O)N[C@@H](CCCNC(=N)N)C(=O)N[C@@H](CCCNC(=N)N)C(=O)N[C@@H](CCCCN)C(=O)N[C@@H](CCCCN)C(=O)N[C@@H](CCCNC(=N)N)C(=O)N[C@H](C(N)=O)[C@@H](C)O`, the Ki was 15 nM.

On to `CSCC[C@H](NC(=O)[C@H](C)NC(=O)[C@H](CCCNC(=N)N)NC(C)=O)C(=O)N[C@@H](CCCNC(=N)N)C(=O)N[C@@H](CCCNC(=N)N)C(=O)N[C@@H](CCCCN)C(=O)N[C@@H](CCCCN)C(=O)N[C@@H](CCCNC(=N)N)C(=O)N[C@H](C(N)=O)[C@@H](C)O`, for which the Ki came to 31 nM.

For the molecule `CC(=O)N[C@@H](CCCNC(=N)N)C(=O)N[C@@H](C)C(=O)N[C@@H](CCC(N)=O)C(=O)N[C@@H](CCCNC(=N)N)C(=O)N[C@@H](CCCNC(=N)N)C(=O)N[C@@H](CCCCN)C(=O)N[C@@H](CCCCN)C(=O)N[C@@H](CCCNC(=N)N)C(=O)N[C@H](C(N)=O)[C@@H](C)O`, the inhibition constant Ki is 20 nM.

Consider `CC(=O)N[C@@H](Cc1c[nH]cn1)C(=O)N[C@@H](C)C(=O)N[C@@H](CCCNC(=N)N)C(=O)N[C@@H](CCCNC(=N)N)C(=O)N[C@@H](CCCNC(=N)N)C(=O)N[C@@H](CCCCN)C(=O)N[C@@H](CCCCN)C(=O)N[C@@H](CCCNC(=N)N)C(=O)N[C@H](C(N)=O)[C@@H](C)O`, for which the inhibitory constant (Ki) was 12 nM.

Regarding `CC(=O)N[C@@H](CCC(=O)O)C(=O)N[C@@H](C)C(=O)N[C@@H](CCCNC(=N)N)C(=O)N[C@@H](CCCNC(=N)N)C(=O)N[C@@H](CCCNC(=N)N)C(=O)N[C@@H](CCCCN)C(=O)N[C@@H](CCCCN)C(=O)N[C@@H](CCCNC(=N)N)C(=O)N[C@H](C(N)=O)[C@@H](C)O`, the Ki amounted to 11 nM.

Regarding `CSCC[C@H](NC(=O)[C@H](CCCNC(=N)N)NC(C)=O)C(=O)N[C@@H](CCCNC(=N)N)C(=O)N[C@@H](CCCNC(=N)N)C(=O)N[C@@H](CCCNC(=N)N)C(=O)N[C@@H](CCCCN)C(=O)N[C@@H](CCCCN)C(=O)N[C@@H](CCCNC(=N)N)C(=O)N[C@H](C(N)=O)[C@@H](C)O`, the inhibition constant Ki was 38 nM.

On to `CC(=O)N1CCC[C@H]1C(=O)N[C@@H](C)C(=O)N[C@@H](CCCNC(=N)N)C(=O)N[C@@H](CCCNC(=N)N)C(=O)N[C@@H](CCCNC(=N)N)C(=O)N[C@@H](CCCCN)C(=O)N[C@@H](CCCCN)C(=O)N[C@@H](CCCNC(=N)N)C(=O)N[C@H](C(N)=O)[C@@H](C)O`, for which the inhibitory constant (Ki) was determined as 10 nM.

As for `CC(=O)N[C@@H](C)C(=O)N[C@@H](C)C(=O)N[C@@H](CCCNC(=N)N)C(=O)N[C@@H](CCCNC(=N)N)C(=O)N[C@@H](CCCNC(=N)N)C(=O)N[C@@H](CCCCN)C(=O)N[C@@H](CCCCN)C(=O)N[C@@H](CCCNC(=N)N)C(=O)N[C@H](C(N)=O)[C@@H](C)O`, the Ki was determined as 11 nM.

Turning to `CC(=O)N[C@@H](CCCNC(=N)N)C(=O)N[C@@H](Cc1c[nH]cn1)C(=O)N[C@@H](CCCNC(=N)N)C(=O)N[C@@H](CCCNC(=N)N)C(=O)N[C@@H](CCCNC(=N)N)C(=O)N[C@@H](CCCCN)C(=O)N[C@@H](CCCCN)C(=O)N[C@@H](CCCNC(=N)N)C(=O)N[C@H](C(N)=O)[C@@H](C)O`, the inhibition constant (Ki) was found to be 21 nM.

As for `CC(=O)N[C@@H](CCCNC(=N)N)C(=O)N1CCC[C@H]1C(=O)N[C@@H](CCCNC(=N)N)C(=O)N[C@@H](CCCNC(=N)N)C(=O)N[C@@H](CCCNC(=N)N)C(=O)N[C@@H](CCCCN)C(=O)N[C@@H](CCCCN)C(=O)N[C@@H](CCCNC(=N)N)C(=O)N[C@H](C(N)=O)[C@@H](C)O`, the Ki was 17 nM.

As to `CC(=O)N[C@@H](CCCNC(=N)N)C(=O)N[C@@H](C)C(=O)N[C@@H](Cc1ccc(O)cc1)C(=O)N[C@@H](CCCNC(=N)N)C(=O)N[C@@H](CCCNC(=N)N)C(=O)N[C@@H](CCCCN)C(=O)N[C@@H](CCCCN)C(=O)N[C@@H](CCCNC(=N)N)C(=O)N[C@H](C(N)=O)[C@@H](C)O`, the Ki was 48 nM.

In the case of `CC(=O)N[C@@H](CCCNC(=N)N)C(=O)N[C@@H](C)C(=O)N[C@@H](CCCNC(=N)N)C(=O)NC(C)(C)C(=O)N[C@@H](CCCNC(=N)N)C(=O)N[C@@H](CCCCN)C(=O)N[C@@H](CCCCN)C(=O)N[C@@H](CCCNC(=N)N)C(=O)N[C@H](C(N)=O)[C@@H](C)O`, the inhibition constant (Ki) worked out at 34 nM.

In the case of `CC(=O)N[C@@H](CCCNC(=N)N)C(=O)N[C@@H](C)C(=O)N[C@H](C(=O)N[C@@H](CCCNC(=N)N)C(=O)N[C@@H](CCCNC(=N)N)C(=O)N[C@@H](CCCCN)C(=O)N[C@@H](CCCCN)C(=O)N[C@@H](CCCNC(=N)N)C(=O)N[C@H](C(N)=O)[C@@H](C)O)C(C)C`, the inhibition constant Ki came to 21 nM.

In the case of `CC(=O)N[C@@H](CCCNC(=N)N)C(=O)N[C@@H](C)C(=O)N[C@@H](CCCNC(=N)N)C(=O)N[C@@H](CC(C)C)C(=O)N[C@@H](CCCNC(=N)N)C(=O)N[C@@H](CCCCN)C(=O)N[C@@H](CCCCN)C(=O)N[C@@H](CCCNC(=N)N)C(=O)N[C@H](C(N)=O)[C@@H](C)O`, the Ki worked out at 11 nM.

Take `CC(=O)N[C@@H](CC(C)C)C(=O)N[C@@H](C)C(=O)N[C@@H](CCCNC(=N)N)C(=O)N[C@@H](CCCNC(=N)N)C(=O)N[C@@H](CCCNC(=N)N)C(=O)N[C@@H](CCCCN)C(=O)N[C@@H](CCCCN)C(=O)N[C@@H](CCCNC(=N)N)C(=O)N[C@H](C(N)=O)[C@@H](C)O`: the Ki was found to be 12 nM.

For `CC(=O)N[C@@H](CCCNC(=N)N)C(=O)N[C@@H](Cc1ccc(O)cc1)C(=O)N[C@@H](CCCNC(=N)N)C(=O)N[C@@H](CCCNC(=N)N)C(=O)N[C@@H](CCCNC(=N)N)C(=O)N[C@@H](CCCCN)C(=O)N[C@@H](CCCCN)C(=O)N[C@@H](CCCNC(=N)N)C(=O)N[C@H](C(N)=O)[C@@H](C)O`, the Ki is 24 nM.

Regarding `CC[C@H](C)[C@H](NC(=O)[C@H](CCCNC(=N)N)NC(=O)[C@H](C)NC(=O)CNC(C)=O)C(=O)N[C@@H](CCCNC(=N)N)C(=O)N[C@@H](CCCCN)C(=O)N[C@@H](CCCCN)C(=O)N[C@@H](CCCNC(=N)N)C(=O)N[C@H](C(N)=O)[C@@H](C)O` (Ac-GARIRKKRT-NH2), the Ki was 9 nM.

With `CC(=O)N[C@@H](CCCNC(=N)N)C(=O)N[C@@H](C)C(=O)N1CCC[C@H]1C(=O)N[C@@H](CCCNC(=N)N)C(=O)N[C@@H](CCCNC(=N)N)C(=O)N[C@@H](CCCCN)C(=O)N[C@@H](CCCCN)C(=O)N[C@@H](CCCNC(=N)N)C(=O)N[C@H](C(N)=O)[C@@H](C)O`, the inhibition constant Ki worked out at 21 nM.

Source of the values: ChEMBL document CHEMBL4680371, “Design and Structure-Activity Relationship of a Potent Furin Inhibitor Derived from Influenza Hemagglutinin” (ACS Med Chem Lett, 2021).
